Laboratory results from publication PMC9087257 (The Journal of International Medical Research, 2022).

Tests used:
c-Met kinase = c-Met kinase (Homo sapiens, UniProt P08581); assay: ELISA kinase assay, c-Met; format: biochemical
HCC-44 cells = assay: MTT cell viability assay, HCC-44; format: cell-based; conditions: for antiproliferative efficacy against HCC-44 cells: 48 h, MTT
In short: (§1)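 MTT viability: cells grown in RPMI-1640 with 10% FBS and penicillin-streptomycin, seeded in 24-well plates and held 24 h at 37°C, 5% CO2. Test compound added over a range of concentrations: 48 h for the cancer-line panel; three treatment durations for NCI-H460, NCI-H3122, HCC-44 and BEAS2B. MTT added for 2 h at 37°C, formazan dissolved in DMSO with 30 min shaking, absorbance read. Mean ± SEM.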

NCI-H460 cells [1] = assay: MTT cell viability assay, NCI-H460; format: cell-based; conditions: Homo sapiens, NCI-H460, read-out: IC50 against NCI-H460 cells
In short: as §1

NCI-H3122 cells = assay: MTT cell viability assay, NCI-H3122; format: cell-based; conditions: Homo sapiens, NCI-H3122, read-out: IC50 against NCI-H3122 cells
In short: as §1

EGFR = EGFR (Homo sapiens, UniProt P00533); assay: ELISA kinase assay, EGFR; format: biochemical
In short: (§2)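 Tyrosine kinase ELISA: ATP in kinase reaction buffer, then test compound diluted in DMSO (DMSO as negative control). Reaction started by adding purified kinase and incubated 1 h at 37°C. Plate washed three times with 1 mM PBS (pH 7.5), then HRP-conjugated goat anti-mouse IgG added for 30 min at 37°C. Washed again and read by spectrophotometer.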

E-cadherin = assay: Western blotting, E-cadherin level; format: cell-based; conditions: NCI-H460 cells, 48 h, Western blot
In short: (§3)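 Western blot: NCI-H460 cells treated 48 h with three test-compound concentrations; 5 × 10^6 cells lysed in RIPA, run on SDS-PAGE and transferred to PVDF. Membranes blocked in 5% defatted milk. Anti-E-cadherin or anti-N-cadherin (1:10000) at 4°C for 12 h; anti-GAPDH (1:50000) 2 h at 25°C as internal control. ECL detection; bands quantified against the control group; mean ± SEM.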

NCI-H460 cells [2] = assay: Wound healing assay; format: cell-based; conditions: 75 nM, 150 nM and 300 nM, 48 h
FGFR1 = FGFR1 (Homo sapiens, UniProt P11362); assay: ELISA kinase assay, FGFR1; format: biochemical
In short: as §2

NCI-H460 xenograft = NCI-H460 xenograft study; format: in vivo, BALB/c nude mice
In short: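 BALB/c nude mice (4 weeks, 18–21 g) carried NCI-H460 xenografts and were housed at 26–28°C on a 13 h/11 h light cycle. At tumour volume 100 mm3, mice were randomised, 5 per group, to water vehicle or 50 mg/kg test compound intragastrically every 3 days for 16 days. Tumours were then excised and weighed; heart, liver, spleen, lung and kidney taken for H&E.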

[3] = tested on: TE-11, SK-BR-3, HO-8910, QGY-7701, SHG-44, HCC-44, COLO-320, SH-SY5Y and SW579 cells; assay: MTT cell viability, panel of nine cancer cell lines; format: cell-based; conditions: 48 h
NCI-H460 cells [4] = assay: Transwell migration assay; format: cell-based; conditions: 48 h
In short: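 Transwell migration with NCI-H460 cells, at three test-compound concentrations. Cells seeded in the upper chamber in serum-free RPMI-1640; lower chamber held RPMI-1640 with 10% FBS. After 48 h at 37°C, 5% CO2, cells were fixed and haematoxylin-stained, and migrated cells were counted.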

ALK = ALK (Homo sapiens, UniProt Q9UM73); assay: ELISA kinase assay, ALK; format: biochemical
In short: as §2

PDGFRα = PDGFRα (Homo sapiens, UniProt P16234); assay: ELISA kinase assay, PDGFRα; format: biochemical
In short: as §2

N-cadherin = assay: Western blotting, N-cadherin level; format: cell-based; conditions: NCI-H460 cells, 48 h, Western blot
In short: as §3

TRKA = TRKA (Homo sapiens, UniProt P04629); assay: ELISA kinase assay, TRKA; format: biochemical
In short: as §2

[5] = MTT cytotoxicity against normal cells BEAS2B; format: cell-based; conditions: human, BEAS2B cells (normal human epithelium cells)
In short: as §1

Chain of EGFR (P00533 25-1210): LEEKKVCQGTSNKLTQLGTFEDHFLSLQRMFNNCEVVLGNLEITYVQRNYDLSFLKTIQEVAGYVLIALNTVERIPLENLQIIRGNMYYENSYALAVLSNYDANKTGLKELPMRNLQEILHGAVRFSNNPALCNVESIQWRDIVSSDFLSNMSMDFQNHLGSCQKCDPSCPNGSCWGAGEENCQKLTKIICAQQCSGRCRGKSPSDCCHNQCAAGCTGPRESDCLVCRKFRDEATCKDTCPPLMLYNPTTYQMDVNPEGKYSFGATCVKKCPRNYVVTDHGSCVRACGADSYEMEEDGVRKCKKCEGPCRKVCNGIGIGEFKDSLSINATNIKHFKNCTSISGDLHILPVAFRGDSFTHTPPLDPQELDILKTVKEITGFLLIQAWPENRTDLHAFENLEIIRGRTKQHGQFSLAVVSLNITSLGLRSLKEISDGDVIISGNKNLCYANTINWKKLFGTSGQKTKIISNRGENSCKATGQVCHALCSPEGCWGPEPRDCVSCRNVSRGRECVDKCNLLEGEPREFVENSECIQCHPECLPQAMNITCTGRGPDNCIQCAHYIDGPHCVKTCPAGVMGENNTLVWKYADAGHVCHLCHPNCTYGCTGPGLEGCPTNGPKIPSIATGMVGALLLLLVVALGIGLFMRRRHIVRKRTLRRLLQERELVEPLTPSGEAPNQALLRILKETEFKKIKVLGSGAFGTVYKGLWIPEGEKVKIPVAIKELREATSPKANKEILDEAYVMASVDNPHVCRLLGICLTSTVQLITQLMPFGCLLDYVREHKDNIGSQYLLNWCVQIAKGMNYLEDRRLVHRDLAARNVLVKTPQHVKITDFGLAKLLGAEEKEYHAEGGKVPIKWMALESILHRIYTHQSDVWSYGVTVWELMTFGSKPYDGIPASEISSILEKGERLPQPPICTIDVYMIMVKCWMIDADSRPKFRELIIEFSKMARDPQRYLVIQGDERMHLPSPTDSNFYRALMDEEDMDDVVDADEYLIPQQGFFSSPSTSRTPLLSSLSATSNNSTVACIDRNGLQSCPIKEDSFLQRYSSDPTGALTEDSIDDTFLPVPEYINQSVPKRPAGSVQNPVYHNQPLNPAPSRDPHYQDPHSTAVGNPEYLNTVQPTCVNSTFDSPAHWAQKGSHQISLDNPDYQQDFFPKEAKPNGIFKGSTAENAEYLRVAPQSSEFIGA
Chain of FGFR1 (P11362 22-822): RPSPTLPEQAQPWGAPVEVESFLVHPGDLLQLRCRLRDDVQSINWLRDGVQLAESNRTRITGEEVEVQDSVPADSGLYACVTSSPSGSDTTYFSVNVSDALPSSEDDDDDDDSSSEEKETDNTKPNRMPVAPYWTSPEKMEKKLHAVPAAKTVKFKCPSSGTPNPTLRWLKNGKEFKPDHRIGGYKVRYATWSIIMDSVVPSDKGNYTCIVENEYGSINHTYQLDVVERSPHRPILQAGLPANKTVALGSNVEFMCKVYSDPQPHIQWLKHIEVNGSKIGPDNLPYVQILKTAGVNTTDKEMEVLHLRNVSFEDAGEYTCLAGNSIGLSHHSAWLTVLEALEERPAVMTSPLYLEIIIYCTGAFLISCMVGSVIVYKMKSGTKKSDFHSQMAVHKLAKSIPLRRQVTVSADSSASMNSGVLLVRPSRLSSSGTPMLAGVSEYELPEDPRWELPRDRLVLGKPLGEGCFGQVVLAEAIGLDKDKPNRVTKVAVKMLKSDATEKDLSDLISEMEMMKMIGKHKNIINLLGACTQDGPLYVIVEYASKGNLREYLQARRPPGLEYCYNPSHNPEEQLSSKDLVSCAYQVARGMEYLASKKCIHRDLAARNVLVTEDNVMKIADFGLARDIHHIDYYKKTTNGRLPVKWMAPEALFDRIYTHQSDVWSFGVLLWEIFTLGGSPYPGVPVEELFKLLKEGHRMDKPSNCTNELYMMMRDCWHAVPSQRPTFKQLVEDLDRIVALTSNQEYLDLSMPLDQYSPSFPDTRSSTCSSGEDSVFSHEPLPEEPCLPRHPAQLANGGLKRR
Chain of c-Met kinase (P08581 25-1390): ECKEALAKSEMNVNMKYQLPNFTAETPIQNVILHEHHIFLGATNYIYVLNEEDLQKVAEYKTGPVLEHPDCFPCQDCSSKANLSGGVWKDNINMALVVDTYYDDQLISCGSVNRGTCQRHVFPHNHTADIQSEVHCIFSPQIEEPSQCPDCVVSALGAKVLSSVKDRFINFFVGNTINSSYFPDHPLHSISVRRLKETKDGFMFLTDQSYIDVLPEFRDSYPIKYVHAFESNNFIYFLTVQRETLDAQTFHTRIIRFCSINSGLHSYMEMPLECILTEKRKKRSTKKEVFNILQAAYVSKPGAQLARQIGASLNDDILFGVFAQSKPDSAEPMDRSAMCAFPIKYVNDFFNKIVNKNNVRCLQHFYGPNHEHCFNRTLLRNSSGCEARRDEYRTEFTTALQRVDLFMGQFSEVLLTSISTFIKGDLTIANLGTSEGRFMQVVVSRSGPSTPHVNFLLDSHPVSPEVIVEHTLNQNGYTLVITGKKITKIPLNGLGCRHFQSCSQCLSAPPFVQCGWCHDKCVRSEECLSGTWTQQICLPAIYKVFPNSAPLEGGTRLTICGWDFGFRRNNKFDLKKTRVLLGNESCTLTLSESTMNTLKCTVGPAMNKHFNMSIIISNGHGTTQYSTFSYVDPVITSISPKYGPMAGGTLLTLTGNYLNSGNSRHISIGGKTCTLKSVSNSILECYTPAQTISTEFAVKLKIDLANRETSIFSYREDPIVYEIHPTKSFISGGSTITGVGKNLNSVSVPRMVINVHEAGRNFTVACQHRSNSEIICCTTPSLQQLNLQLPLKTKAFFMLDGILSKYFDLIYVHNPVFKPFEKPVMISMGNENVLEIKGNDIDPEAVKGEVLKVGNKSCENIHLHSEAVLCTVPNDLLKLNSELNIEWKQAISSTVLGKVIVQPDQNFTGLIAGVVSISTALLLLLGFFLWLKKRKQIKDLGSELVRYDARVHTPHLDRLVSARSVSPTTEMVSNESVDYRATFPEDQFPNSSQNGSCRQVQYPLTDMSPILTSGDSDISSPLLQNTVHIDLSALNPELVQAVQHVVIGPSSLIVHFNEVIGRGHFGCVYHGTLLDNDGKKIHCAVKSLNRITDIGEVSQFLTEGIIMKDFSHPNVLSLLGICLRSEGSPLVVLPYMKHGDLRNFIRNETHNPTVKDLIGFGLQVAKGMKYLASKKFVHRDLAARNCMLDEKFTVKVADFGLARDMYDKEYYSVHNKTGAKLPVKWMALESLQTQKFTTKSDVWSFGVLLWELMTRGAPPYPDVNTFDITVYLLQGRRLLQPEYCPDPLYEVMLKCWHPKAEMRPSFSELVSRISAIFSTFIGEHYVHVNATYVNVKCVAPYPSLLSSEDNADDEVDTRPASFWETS
Chain of ALK (Q9UM73 19-1620): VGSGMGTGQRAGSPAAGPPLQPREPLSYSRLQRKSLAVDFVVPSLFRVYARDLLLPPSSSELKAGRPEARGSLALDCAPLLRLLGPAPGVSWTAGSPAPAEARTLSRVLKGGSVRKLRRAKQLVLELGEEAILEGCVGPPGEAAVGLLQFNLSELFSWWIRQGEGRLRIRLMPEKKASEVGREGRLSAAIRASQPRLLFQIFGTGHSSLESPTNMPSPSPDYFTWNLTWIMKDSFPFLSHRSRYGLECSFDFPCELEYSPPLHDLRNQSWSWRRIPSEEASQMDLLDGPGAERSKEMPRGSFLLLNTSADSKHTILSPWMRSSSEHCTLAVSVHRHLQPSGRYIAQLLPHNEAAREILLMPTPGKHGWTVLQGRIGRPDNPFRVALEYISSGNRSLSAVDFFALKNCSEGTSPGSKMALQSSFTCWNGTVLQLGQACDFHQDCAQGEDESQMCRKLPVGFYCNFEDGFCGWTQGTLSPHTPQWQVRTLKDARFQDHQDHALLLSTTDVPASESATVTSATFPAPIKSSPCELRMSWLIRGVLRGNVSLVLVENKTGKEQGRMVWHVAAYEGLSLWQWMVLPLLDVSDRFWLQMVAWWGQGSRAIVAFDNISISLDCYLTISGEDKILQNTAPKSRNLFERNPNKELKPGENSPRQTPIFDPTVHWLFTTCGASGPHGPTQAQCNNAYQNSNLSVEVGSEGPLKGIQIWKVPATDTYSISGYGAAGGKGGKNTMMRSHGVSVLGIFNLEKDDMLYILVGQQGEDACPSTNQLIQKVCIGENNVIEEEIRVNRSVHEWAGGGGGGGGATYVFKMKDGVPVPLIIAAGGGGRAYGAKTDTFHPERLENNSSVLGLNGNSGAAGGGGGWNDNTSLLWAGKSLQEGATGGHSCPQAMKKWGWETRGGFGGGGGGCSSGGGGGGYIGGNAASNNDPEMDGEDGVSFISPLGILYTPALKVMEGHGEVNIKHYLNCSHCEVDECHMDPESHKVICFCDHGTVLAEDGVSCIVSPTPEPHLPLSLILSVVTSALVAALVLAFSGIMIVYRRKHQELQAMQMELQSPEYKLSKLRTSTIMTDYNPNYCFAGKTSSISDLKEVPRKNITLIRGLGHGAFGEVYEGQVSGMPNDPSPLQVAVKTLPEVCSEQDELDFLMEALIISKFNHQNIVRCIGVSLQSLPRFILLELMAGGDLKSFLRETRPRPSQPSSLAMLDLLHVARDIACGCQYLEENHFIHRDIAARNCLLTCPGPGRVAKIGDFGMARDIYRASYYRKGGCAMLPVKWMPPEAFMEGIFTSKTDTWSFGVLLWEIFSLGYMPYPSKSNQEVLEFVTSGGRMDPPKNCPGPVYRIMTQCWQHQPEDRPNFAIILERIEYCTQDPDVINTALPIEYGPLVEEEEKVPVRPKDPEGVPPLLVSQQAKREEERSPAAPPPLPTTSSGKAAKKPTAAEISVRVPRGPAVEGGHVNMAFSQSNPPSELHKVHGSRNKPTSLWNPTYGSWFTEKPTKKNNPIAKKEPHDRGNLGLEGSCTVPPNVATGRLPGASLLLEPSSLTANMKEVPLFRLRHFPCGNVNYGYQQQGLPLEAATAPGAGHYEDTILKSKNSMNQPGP

O=C(/C=C/c1ccc(Br)cc1)c1ccc(OCCCSc2nncs2)cc1 [ZW97, (E)-1-(4-(3-((1,3,4-thiadiazol-2-yl)thio)propoxy)phenyl)-3-(4-bromophenyl)prop-2-en-1-one]
IC50 (c-Met kinase): 0.02796 ± 0.00014 µM
antiproliferative efficacy against HCC-44 cells (HCC-44 cells; 4 μM): approximately 65.7%
antiproliferative efficacy against HCC-44 cells (HCC-44 cells; 8 μM): ~88.3%
IC50 (HCC-44 cells; Homo sapiens, HCC44, read-out: IC50 against HCC-44 cells): 2.06 µM
IC50 (NCI-H460 cells [1]): 0.15 µM
IC50 (NCI-H3122 cells): 1.17 µM
IC50 (EGFR): > 1.5 µM
level of E-cadherin (E-cadherin): upregulated
wound healing (NCI-H460 cells [2]): inhibited the wound healing in a concentration dependent manner
IC50 (FGFR1): > 1.5 µM
subcutaneous tumour growth (NCI-H460 xenograft; 50 mg/kg intragastric for 16 days): suppressed NCI-H460 subcutaneous tumour growth
mouse body weight (NCI-H460 xenograft; 50 mg/kg intragastric for 16 days, compared with control): did not significantly decrease the mouse body weight
inhibitory rate (tumour weight) (NCI-H460 xenograft; day 16, 50 mg/kg intragastric once every 3 days, versus vehicle group): 61.58%
antiproliferative activity in nine cancer cell lines [3]: antiproliferative activity against all nine cancer cell lines
cell migration (transwell) (NCI-H460 cells [4]): hindered NCI-H460 cell migration
IC50 (ALK): > 1.5 µM
IC50 (PDGFRα): > 1.5 µM
level of N-cadherin (N-cadherin): downregulated
IC50 (TRKA): > 1.5 µM
IC50 [5]: > 64 µM
